# Experimental data from different studies.
# Each line is one published result; the experiments were not run side by side.
SMILES,test system,setting,Tmax [h]
CC(C)(C)OC[C@@H]1C(=O)NCCN1C(=O)C[C@H](N)Cc1cc(F)c(F)cc1F,"male human, plasma","oral, 5 mg, multiple doses, steady state",2
c1cnc2ccc(Nc3nc(NC4CC4)c4nc[nH]c4n3)cc2c1,"human, plasma","oral, 800 mg/m², patients",5
CC(C)(O)c1ccccc1-c1ccc2[nH]c(/C=C/c3ccc(C(F)(F)F)cc3)nc2c1,"male human, plasma","oral, 5 mg, single dose, fasted",3.95
C[C@@]1(c2cc(NC(=O)c3ccc(C#N)cn3)ccc2F)C=CSC(N)=N1,"human, plasma","oral, 150 mg, single dose",1.5
FC(F)(F)c1ccc(CNc2ccc(Cc3c[nH]c4ncc(Cl)cc34)cn2)cn1,"human, plasma","oral, 600 mg, single dose",2.5
C[C@@H](Nc1cc(F)cc(F)c1)c1cc(C(=O)N(C)C)cc2c(=O)cc(N3CCOCC3)oc12,"human, plasma","oral, 240 mg, single dose, patients",1.75
COc1ccc([C@@H]2CN(C(=O)[C@@H](O)CO)C[C@@]2(C)[C@@H](C)O)cc1OC1CN(c2ccc(C)cn2)C1,"human, plasma","oral, 1.5 mg, single dose, healthy volunteers",1
Cc1nc(-c2cn3c(n2)-c2ccc(-c4cnn(C(C)(C)C(N)=O)c4)cc2OCC3)n(C(C)C)n1,"human, plasma","oral, 2 mg, patients",3.97
C#C[C@]1(COP(=O)(O)OP(=O)(O)OP(=O)(O)O)O[C@@H](n2cnc3c(N)nc(F)nc32)C[C@@H]1O,"human, plasma","oral, 15 mg, single dose",6
C=CC(=O)N(C)CCOc1c(N)ncnc1-c1cc(F)cc(NC(=O)c2ccc(C3CC3)cc2F)c1C,"human, blood","oral, 1.5 mg, single dose, healthy volunteers",0.5
Nc1cc(C(F)(F)F)c(-c2cc(N3CCOCC3)nc(N3CCOCC3)n2)cn1,"human, plasma","oral, 25 mg/day, patients",1
CO[C@@H]1[C@H](OC(=O)N2CC(CCN3CCOCC3)C2)CC[C@]2(CO2)[C@H]1[C@@]1(C)O[C@@H]1CC=C(C)C,"human, plasma","subcutaneous, 4.8 mg, single dose, healthy volunteers",0.25
CCCCOC(=O)N1CCN(C(=O)[C@H](CP(=O)(O)O)NC(=O)c2cc(N3CC[C@H](OC)C3)nc(-c3ccccc3)n2)CC1,"human, plasma","subcutaneous, 16 mg, single dose",0.733
Cn1cc(-c2ccc(S(=O)(=O)[C@@H]3C[C@@H](C(=O)NC4(C#N)CC4)N(C(=O)C4(C(F)(F)F)CC4)C3)c(C(F)(F)F)c2)cn1,"human, plasma","oral, 10 mg, single dose, fasted, healthy volunteers",4.5
CO[C@H]1/C=C\C=C(/C)C(=O)NC2=CC(=O)C(NCCN(C)C)=C(C[C@@H](C)C[C@H](OC)[C@H](O)[C@@H](C)/C=C(\C)[C@@H]1OC(N)=O)C2=O,"human, plasma","intravenous, 12 mg/m², patients, infusion",1
COc1cc(N2CCC(N3CCN(C)CC3)CC2)ccc1Nc1ncnc(Nc2ccccc2S(=O)(=O)C(C)C)n1,"human, plasma","oral, 25 mg, multiple doses, patients",2.48
CC(C)[C@H](N)C(=O)NCCCS(=O)(=O)O,"human, plasma","oral, 256.5 mg, multiple doses, twice daily, fasted",0.5
C/C(=C\c1csc(C)n1)[C@@H]1C[C@@H]2O[C@]2(C)CCC[C@H](C)[C@H](O)[C@@H](C)C(=O)C(C)(C)[C@@H](O)CC(=O)N1,"human, plasma","intravenous, 15 mg/m², patients",0.8
CCCOc1ccc([C@H]2CNC(=O)N2c2ccc3[nH]cnc3c2)cc1,"human, plasma","oral, 200 mg, single dose, fed, healthy volunteers",2
CS(=O)(=O)CCC#N,"human, plasma","oral, 1000 mg, single dose, fasted",1.5
O=C(O)C[C@H](O)C[C@H](O)/C=C/c1c(C2CC2)nc2ccccc2c1-c1ccc(F)cc1,"human, plasma","oral, 2 mg, single dose, fed, healthy volunteers, tablet",1.13
O=C(Nc1c(Cl)cncc1Cl)c1ccc(OC(F)F)c(OCC2CC2)c1,"human, plasma","oral, 0.5 mg, single dose",0.75
Oc1cc(O)c2c(c1)O[C@@H](c1ccc(O)c(O)c1)[C@@H](O)C2,"human, plasma","oral, 10 mg, single dose",1
CCc1nc(C(N)=O)c(Nc2ccc(N3CCC(N4CCN(C)CC4)CC3)c(OC)c2)nc1NC1CCOCC1,"human, plasma","oral, 300 mg, multiple doses, patients",6.93
CCc1nc2c(C)cc(N3CCN(CC(=O)N4CC(O)C4)CC3)cn2c1N(C)c1nc(-c2ccc(F)cc2)c(C#N)s1,"human, plasma","oral, 1500 mg, fed, healthy volunteers",2
Cc1nc(NC(=O)N2CCC[C@H]2C(N)=O)sc1-c1ccnc(C(C)(C)C(F)(F)F)c1,"human, plasma","oral, 270 mg, patients",2.02
CCO[C@H]1CCN(Cc2c(OC)cc(C)c3[nH]ccc23)[C@H](c2ccc(C(=O)O)cc2)C1,"human, plasma","oral, 100 mg, multiple doses, twice daily, patients",1.53
CCOc1cc2ncc(C#N)c(Nc3ccc(OCc4ccccn4)c(Cl)c3)c2cc1NC(=O)/C=C/[C@H]1CCCN1C,"human, plasma","oral, 80 mg, single dose",4.98
CC(C)n1cc(C#N)c2cc(-n3cc(C(=O)O)cn3)ccc21,"human, plasma","oral, 200 mg, single dose, fed, healthy volunteers",5
CC(C)(Sc1ccncc1-c1ccc(C#N)c2ccccc12)C(=O)O,"male human, plasma","oral, 20 mg, single dose, fasted, healthy volunteers",0.5
CC(C)[C@](O)(c1ccc2cc(OC(F)F)c(OC(F)F)cc2c1)c1c[nH]nn1,"female human, plasma","oral, 600 mg, single dose",2.5
NS(=O)(=O)NCCNc1nonc1C(=NO)Nc1ccc(F)c(Br)c1,"human, plasma","oral, 500 mg, multiple doses, twice daily, steady state, patients",2
